Legend:
[1] = molecular target: Serine/threonine-protein kinase MRCK alpha (Homo sapiens) (UniProt Q5VT25); test: Inhibition of MRCKA at 1 uM
Method in brief: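 Kinase-panel screen using KINOMEscan technology, with 250–400 kinases per panel. Each compound was tested at a single concentration, and inhibition of each kinase was recorded. Selectivity was summarised as S(90), the fraction of kinases inhibited by more than 90%.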

[2] = system: Phosphatidylinositol 4,5-bisphosphate 3-kinase catalytic subunit alpha isoform (Homo sapiens), P42336 [E545A]; test: Inhibition of PIK3CA E545A mutant at 1 uM
[3] = molecular target: Serine/threonine-protein kinase PRP4 homolog (Homo sapiens) (UniProt Q13523); test: Inhibition of PRP4 at 1 uM
[4] = molecular target: T1, Myosin light chain kinase family member 4 (Homo sapiens) (UniProt Q86YV6); test: Inhibition of SgK085 at 1 uM
T1 sequence (whole entry): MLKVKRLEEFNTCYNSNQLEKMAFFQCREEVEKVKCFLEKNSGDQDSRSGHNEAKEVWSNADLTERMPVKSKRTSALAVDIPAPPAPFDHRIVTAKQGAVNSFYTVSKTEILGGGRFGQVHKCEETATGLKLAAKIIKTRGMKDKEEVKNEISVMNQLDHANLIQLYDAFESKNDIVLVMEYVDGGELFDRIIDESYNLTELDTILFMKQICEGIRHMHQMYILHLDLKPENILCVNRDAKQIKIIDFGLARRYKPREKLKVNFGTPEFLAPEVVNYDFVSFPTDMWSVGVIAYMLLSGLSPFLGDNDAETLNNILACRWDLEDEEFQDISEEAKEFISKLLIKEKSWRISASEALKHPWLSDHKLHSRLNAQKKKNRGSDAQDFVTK

[5] = molecular target: T2, Serine/threonine-protein kinase 36 (Homo sapiens) (UniProt Q9NRP7); test: Inhibition of STK36 at 1 uM
T2 sequence (whole entry): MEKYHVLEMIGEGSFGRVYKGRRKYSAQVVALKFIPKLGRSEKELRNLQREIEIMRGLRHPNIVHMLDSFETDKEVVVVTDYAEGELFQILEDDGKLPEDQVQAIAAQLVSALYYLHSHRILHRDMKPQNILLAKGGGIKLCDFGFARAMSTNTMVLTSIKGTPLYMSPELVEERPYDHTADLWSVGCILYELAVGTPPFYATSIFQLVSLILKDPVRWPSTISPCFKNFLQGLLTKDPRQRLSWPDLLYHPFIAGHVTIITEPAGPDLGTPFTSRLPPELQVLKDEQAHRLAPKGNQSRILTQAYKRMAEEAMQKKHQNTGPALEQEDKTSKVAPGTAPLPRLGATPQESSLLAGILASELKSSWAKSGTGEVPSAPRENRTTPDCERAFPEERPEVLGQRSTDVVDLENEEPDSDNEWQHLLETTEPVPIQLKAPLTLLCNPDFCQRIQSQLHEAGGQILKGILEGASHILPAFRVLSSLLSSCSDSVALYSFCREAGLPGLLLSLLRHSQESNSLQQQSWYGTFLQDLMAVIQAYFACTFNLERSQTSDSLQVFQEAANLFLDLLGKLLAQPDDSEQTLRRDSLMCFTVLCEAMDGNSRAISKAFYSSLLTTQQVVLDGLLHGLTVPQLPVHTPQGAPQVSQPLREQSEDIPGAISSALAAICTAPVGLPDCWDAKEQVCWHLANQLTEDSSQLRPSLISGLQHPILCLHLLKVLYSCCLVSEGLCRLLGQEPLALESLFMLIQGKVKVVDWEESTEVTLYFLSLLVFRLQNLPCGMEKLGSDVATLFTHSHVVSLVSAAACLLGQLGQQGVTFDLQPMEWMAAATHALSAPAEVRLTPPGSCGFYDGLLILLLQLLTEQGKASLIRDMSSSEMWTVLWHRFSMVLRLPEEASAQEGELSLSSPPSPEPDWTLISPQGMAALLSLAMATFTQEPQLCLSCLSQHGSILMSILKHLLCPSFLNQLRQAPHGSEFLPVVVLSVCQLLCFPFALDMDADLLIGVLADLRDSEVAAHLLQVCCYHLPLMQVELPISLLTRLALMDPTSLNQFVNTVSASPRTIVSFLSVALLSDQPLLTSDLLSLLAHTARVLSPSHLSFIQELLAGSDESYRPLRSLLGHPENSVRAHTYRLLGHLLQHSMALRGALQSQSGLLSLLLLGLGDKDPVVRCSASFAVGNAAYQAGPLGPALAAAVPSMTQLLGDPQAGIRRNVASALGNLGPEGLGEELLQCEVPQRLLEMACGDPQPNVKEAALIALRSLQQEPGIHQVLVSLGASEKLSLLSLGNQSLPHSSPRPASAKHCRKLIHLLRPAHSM

[6] = molecular target: Mitogen-activated protein kinase kinase kinase 20 (Homo sapiens) (UniProt Q9NYL2); test: Inhibition of ZAK at 1 uM
[7] = molecular target: T3, Serine/threonine-protein kinase 17B (Homo sapiens) (UniProt O94768); test: Inhibition of DRAK2 at 1 uM
T3 sequence (whole entry): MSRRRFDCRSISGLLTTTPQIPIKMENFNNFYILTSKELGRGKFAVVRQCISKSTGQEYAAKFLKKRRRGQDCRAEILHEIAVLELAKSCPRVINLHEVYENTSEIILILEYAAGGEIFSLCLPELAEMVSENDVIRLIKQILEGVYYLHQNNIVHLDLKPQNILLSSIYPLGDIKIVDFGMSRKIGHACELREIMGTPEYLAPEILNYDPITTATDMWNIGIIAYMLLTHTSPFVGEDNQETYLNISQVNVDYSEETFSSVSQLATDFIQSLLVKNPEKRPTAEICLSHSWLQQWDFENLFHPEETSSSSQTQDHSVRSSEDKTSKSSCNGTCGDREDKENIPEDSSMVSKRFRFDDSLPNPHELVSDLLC

[8] = system: Fibroblast growth factor receptor 3 (Homo sapiens), P22607 [G697C]; test: Inhibition of FGFR3 G697C mutant at 1 uM
Method in brief: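 Single-concentration screen using Ambit Bioscience KINOMEscan technology across a panel of 250–400 kinases. Per-kinase inhibition from this screen was summarized as S(90), the fraction of kinases inhibited by more than 90%.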

Mitogen-activated protein kinase kinase kinase 20 (Homo sapiens), sequence (Q9NYL2 2-800 limits assumed): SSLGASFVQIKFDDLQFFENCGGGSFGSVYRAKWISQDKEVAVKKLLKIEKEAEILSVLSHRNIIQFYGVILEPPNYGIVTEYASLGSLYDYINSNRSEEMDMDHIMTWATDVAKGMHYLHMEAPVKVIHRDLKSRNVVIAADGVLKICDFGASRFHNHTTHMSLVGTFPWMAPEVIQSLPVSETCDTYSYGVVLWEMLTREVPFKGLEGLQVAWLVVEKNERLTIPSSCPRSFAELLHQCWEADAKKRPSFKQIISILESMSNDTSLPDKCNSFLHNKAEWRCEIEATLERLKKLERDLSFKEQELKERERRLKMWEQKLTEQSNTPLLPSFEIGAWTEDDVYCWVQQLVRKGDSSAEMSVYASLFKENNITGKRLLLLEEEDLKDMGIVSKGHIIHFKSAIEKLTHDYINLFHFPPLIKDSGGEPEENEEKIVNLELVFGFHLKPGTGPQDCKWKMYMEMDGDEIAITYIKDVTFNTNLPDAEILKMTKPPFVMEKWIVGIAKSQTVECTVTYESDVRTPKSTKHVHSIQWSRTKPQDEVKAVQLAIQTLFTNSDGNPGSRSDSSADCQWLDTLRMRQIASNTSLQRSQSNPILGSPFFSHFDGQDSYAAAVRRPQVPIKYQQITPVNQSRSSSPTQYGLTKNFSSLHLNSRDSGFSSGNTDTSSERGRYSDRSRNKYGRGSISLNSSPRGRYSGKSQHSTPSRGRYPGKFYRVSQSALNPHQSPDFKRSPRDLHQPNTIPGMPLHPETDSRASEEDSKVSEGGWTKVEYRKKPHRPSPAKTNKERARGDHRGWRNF
Phosphatidylinositol 4,5-bisphosphate 3-kinase catalytic subunit alpha isoform (Homo sapiens), P42336 [E545A], sequence (P42336 whole entry E545A, canonical isoform): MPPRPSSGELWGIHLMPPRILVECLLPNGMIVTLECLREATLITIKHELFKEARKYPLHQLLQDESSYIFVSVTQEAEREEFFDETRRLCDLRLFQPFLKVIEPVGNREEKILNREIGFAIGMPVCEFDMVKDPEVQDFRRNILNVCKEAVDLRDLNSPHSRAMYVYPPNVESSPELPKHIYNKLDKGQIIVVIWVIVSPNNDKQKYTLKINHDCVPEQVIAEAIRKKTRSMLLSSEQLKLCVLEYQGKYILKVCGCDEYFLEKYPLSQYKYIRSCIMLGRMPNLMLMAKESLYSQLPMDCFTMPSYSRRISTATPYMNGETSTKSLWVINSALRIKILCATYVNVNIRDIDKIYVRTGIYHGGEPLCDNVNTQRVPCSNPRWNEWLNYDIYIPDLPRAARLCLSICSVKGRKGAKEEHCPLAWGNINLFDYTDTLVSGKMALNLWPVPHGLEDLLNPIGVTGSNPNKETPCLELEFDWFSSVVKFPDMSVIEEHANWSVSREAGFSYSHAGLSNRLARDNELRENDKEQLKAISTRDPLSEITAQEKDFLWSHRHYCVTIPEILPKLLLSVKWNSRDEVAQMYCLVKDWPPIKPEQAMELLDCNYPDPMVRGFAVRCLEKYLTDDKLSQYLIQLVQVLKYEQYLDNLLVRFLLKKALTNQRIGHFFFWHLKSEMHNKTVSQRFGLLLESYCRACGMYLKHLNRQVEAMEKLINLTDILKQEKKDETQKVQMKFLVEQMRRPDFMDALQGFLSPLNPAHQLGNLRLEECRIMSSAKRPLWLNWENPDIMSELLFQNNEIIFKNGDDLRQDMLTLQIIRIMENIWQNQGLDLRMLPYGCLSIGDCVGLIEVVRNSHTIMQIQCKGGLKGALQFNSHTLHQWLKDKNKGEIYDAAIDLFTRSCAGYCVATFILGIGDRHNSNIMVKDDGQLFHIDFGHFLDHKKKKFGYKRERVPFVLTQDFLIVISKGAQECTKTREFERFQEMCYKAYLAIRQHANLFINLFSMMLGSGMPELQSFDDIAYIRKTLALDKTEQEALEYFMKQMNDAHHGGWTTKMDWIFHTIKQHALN
Fibroblast growth factor receptor 3 (Homo sapiens), P22607 [G697C], sequence (P22607 whole entry G697C): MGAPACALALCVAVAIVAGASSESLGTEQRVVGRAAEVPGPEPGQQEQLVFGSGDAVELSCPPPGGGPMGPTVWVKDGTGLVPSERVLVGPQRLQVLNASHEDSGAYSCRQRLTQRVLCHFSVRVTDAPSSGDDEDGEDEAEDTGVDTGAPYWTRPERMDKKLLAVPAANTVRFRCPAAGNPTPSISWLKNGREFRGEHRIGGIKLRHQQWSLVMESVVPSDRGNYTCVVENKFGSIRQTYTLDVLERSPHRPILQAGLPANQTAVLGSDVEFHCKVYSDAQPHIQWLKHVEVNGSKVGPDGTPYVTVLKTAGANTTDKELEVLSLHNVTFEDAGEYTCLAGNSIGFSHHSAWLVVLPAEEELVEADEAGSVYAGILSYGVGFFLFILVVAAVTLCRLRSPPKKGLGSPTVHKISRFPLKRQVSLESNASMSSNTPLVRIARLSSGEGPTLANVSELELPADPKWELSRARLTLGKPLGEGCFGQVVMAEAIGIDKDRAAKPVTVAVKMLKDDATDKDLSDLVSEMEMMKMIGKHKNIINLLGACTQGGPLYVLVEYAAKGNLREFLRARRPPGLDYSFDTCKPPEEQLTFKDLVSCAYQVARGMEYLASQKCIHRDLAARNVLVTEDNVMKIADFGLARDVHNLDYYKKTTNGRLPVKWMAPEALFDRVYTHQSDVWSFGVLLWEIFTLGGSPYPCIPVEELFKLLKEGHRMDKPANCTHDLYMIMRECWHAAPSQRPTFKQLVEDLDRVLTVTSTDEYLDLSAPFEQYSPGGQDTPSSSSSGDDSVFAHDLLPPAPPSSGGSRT
Serine/threonine-protein kinase PRP4 homolog (Homo sapiens), sequence (Q13523 whole entry): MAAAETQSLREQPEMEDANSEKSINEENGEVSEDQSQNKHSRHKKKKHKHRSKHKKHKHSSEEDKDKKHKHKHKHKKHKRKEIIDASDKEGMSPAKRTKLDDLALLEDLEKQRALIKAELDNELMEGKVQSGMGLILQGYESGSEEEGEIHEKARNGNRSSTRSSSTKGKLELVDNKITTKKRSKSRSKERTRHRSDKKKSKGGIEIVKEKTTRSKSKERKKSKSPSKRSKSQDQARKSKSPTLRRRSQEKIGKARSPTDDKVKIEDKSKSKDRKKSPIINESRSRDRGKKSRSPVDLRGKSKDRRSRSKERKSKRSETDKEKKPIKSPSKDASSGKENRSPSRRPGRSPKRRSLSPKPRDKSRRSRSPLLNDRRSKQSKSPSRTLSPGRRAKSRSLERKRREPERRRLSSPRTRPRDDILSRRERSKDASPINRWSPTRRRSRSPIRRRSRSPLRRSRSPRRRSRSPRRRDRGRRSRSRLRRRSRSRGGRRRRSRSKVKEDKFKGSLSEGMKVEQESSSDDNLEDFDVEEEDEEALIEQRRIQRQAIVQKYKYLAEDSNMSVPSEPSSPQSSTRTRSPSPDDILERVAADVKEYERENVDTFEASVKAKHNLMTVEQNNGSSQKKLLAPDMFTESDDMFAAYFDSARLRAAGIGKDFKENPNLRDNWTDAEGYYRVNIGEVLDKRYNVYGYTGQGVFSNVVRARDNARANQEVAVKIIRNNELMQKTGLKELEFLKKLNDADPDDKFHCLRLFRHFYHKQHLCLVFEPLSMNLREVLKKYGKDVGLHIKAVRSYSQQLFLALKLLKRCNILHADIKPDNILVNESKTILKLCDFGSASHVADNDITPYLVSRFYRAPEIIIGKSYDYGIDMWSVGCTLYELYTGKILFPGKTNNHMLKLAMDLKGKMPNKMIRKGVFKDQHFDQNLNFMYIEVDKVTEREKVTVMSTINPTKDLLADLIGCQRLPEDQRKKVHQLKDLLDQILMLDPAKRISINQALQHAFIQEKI

| SMILES | inhibition [1] [%] | inhibition [2] [%] | inhibition [3] [%] | inhibition [4] [%] | inhibition [5] [%] | inhibition [6] [%] | inhibition [7] [%] | inhibition [8] [%] |
| --- | --- | --- | --- | --- | --- | --- | --- | --- |
| CN1CCN(c2ccc(-c3cnc4c(c3)N(Cc3cc(Cl)ccc3C(F)(F)F)CCN4)cn2)CC1 | < 50 | < 50 | < 50 | < 50 | < 50 | < 50 | < 50 | < 50 |
| O=C(c1ccc(-c2cnc3c(c2)N(Cc2cc(Cl)ccc2C(F)(F)F)CCN3)cc1)N1CCC(N2CCCC2)CC1 | < 50 |  |  |  |  |  |  | < 50 |
| FC(F)(F)c1ccc(Cl)cc1CN1CCNc2ncc(-c3ccnc(N4CCNCC4)c3)cc21 | < 50 | < 50 | < 50 | < 50 | < 50 | < 50 | < 50 | < 50 |
| CC(=O)N1CCN(c2cc(-c3cnc4c(c3)N(Cc3cc(Cl)ccc3C(F)(F)F)CCN4)ccn2)CC1 | < 50 | < 50 | < 50 | < 50 | < 50 | < 50 | < 50 | < 50 |
| CN1CCN(c2ccc(-c3cnc4c(c3)N(Cc3cc(F)ccc3F)CCN4)cn2)CC1 | < 50 | < 50 | < 50 | < 50 | < 50 | < 50 | < 50 | < 50 |
| CN1CCN(c2ccc(-c3cnc4c(c3)N(Cc3c(F)ccc(F)c3Cl)CCN4)cn2)CC1 | < 50 | < 50 | < 50 | < 50 | < 50 | < 50 | < 50 | < 50 |
| CN1CCN(c2ccc(-c3cnc4c(c3)N(Cc3cc(Cl)ccc3Cl)CCN4)cn2)CC1 | < 50 | < 50 | < 50 | < 50 | < 50 | < 50 | < 50 | < 50 |

Next, values leading:

| inhibition [1] [%] | inhibition [2] [%] | inhibition [3] [%] | inhibition [4] [%] | inhibition [5] [%] | inhibition [6] [%] | inhibition [7] [%] | inhibition [8] [%] | SMILES |
| --- | --- | --- | --- | --- | --- | --- | --- | --- |
| < 50 |  |  |  |  |  |  | < 50 | O=C(O)c1ccc(-c2cnc3c(c2)N(Cc2cc(Cl)ccc2C(F)(F)F)CCN3)cc1 |
| < 50 |  |  |  |  |  |  | < 50 | COC1CCN(C(=O)c2ccc(-c3cnc4c(c3)N(Cc3cc(Cl)ccc3C(F)(F)F)CCN4)cc2)CC1 |
| < 50 |  |  |  |  |  |  | < 50 | O=C(c1ccc(-c2cnc3c(c2)N(Cc2cc(Cl)ccc2C(F)(F)F)CCN3)cc1)N1CCCCC1 |

Source: ChEMBL document CHEMBL1165965, “Synthesis and structure-activity relationships of 1,2,3,4-tetrahydropyrido[2,3-b]pyrazines as potent and selective inhibitors of the anaplastic lymphoma kinase” (Bioorg Med Chem, 2010)
